Assay results reported in ChEMBL document CHEMBL3864151, “Discovery of imidazopyridazines as potent Pim-1/2 kinase inhibitors” (Bioorg Med Chem Lett, 2016).
Values after ≈ are worked out from the molar mass of the structure shown. Active and inactive are the calls of the source. The rule behind the calls is not given here.

Key:
[1] = Intrinsic clearance in rat liver microsomes at 1 uM after 30 mins by LC-MS HRMS analysis; format: ADME; conditions: read-out: CLH
[2] = Intrinsic clearance in human liver microsomes at 1 uM after 30 mins by LC-MS HRMS analysis; format: ADME; conditions: read-out: CLH
[3] = Clearance in Sprague-Dawley rat at 2 mg/kg, iv; format: ADME, organism-based; conditions: in vivo
How it was run: (§1)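 Male Sprague Dawley rats, 3 animals per dosing route, mean values. iv dose 2 mg/kg as a solution in DMSO; po dose 5 mg/kg in 1% Tween 80, 2% HPMC, 97% water/methanesulfonic acid pH 2.2.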

[4] = Volume of distribution at steady state in Sprague-Dawley rat at 2 mg/kg, iv; format: ADME, organism-based; conditions: in vivo, read-out: Vdss; how it was run: as §1
[5] = AUC (0 to infinity) in Sprague-Dawley rat at 5 mg/kg, po; format: ADME, organism-based; set-up: dose 5 mg/kg, route oral, time infinity; conditions: in vivo; how it was run: as §1
[6] = target: Voltage-gated inwardly rectifying potassium channel KCNH2 (Homo sapiens, UniProt Q12809); assay: Inhibition of radiolabeled dofetilide binding to human ERG expressed in HEK293 cells
[7] = Clearance in Sprague-Dawley rat at 2 mg/kg, iv relative to liver blood flow; format: ADME, organism-based; conditions: in vivo; how it was run: as §1
[8] = Aqueous solubility in 0.01N HCl after 48 to 72 hrs by HPLC analysis; format: physicochemical
How it was run: (§2)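 Aqueous solubility determined in 0.01N HCl, PBS (pH 7.4) and FaSIF (pH 6.8).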

[9] = Aqueous solubility in pH 7.4 PBS after 48 to 72 hrs by HPLC analysis; format: physicochemical; how it was run: as §2
[10] = target: Casein kinase II subunit alpha (Homo sapiens) (UniProt P68400); assay: Competitive binding affinity to full length wild type human CSNK2A1 expressed in mammalian expression system at 10 uM by kinomescan method relative to control
How it was run: (§3)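 DiscoveRX scanMAX kinase panel of protein and lipid kinases and common mutants; competitive binding of compound at 10 µM expressed as percentage of control (POC).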

Homo sapiens = species: Homo sapiens; assay: Competitive binding affinity to wild type human DYRK at 10 uM by kinomescan method relative to control; how it was run: as §3
[11] = test system: Receptor-type tyrosine-protein kinase FLT3 (Homo sapiens), P36888 [D835Y]; assay: Competitive binding affinity to partial length […] human FLT3 D835Y expressed in bacterial expression system at 10 uM by kinomescan method relative to control
How it was run: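 Single-concentration (10 µM) screen in the scanMAX competition-binding panel of protein and lipid kinases and their common mutants. Binding is expressed as percentage of control (POC).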

[12] = target: Glycogen synthase kinase-3 alpha (Homo sapiens) (UniProt P49840); assay: Competitive binding affinity to full length wild type human GSK3A expressed in bacterial expression system at 10 uM by kinomescan method relative to control; how it was run: as §3
Sequence of Glycogen synthase kinase-3 alpha (Homo sapiens) (P49840 2-483 limits assumed): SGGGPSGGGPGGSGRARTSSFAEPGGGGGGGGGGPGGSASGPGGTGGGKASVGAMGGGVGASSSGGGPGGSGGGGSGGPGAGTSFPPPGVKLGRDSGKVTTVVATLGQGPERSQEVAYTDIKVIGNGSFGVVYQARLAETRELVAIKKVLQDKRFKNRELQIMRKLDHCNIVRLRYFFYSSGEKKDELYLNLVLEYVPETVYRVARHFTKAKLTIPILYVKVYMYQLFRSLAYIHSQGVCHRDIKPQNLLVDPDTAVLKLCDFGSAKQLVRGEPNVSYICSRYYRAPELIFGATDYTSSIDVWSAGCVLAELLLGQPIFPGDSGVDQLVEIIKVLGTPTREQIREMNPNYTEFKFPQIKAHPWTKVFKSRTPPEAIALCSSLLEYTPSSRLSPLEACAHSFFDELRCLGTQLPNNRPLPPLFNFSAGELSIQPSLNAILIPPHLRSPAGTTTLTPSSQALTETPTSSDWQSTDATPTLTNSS

[13] = target: Glycogen synthase kinase-3 beta (Homo sapiens) (UniProt P49841); assay: Competitive binding affinity to full length wild type human GSK3B expressed in mammalian expression system at 10 uM by kinomescan method relative to control; how it was run: as §3
[14] = target: Homeodomain-interacting protein kinase 1 (Homo sapiens) (UniProt Q86Z02); assay: Competitive binding affinity to partial length wild type human HIPK1 expressed in mammalian expression system at 10 uM by kinomescan method relative to control; how it was run: as §3
Sequence of Homeodomain-interacting protein kinase 1 (Homo sapiens) (Q86Z02 whole entry, looked up): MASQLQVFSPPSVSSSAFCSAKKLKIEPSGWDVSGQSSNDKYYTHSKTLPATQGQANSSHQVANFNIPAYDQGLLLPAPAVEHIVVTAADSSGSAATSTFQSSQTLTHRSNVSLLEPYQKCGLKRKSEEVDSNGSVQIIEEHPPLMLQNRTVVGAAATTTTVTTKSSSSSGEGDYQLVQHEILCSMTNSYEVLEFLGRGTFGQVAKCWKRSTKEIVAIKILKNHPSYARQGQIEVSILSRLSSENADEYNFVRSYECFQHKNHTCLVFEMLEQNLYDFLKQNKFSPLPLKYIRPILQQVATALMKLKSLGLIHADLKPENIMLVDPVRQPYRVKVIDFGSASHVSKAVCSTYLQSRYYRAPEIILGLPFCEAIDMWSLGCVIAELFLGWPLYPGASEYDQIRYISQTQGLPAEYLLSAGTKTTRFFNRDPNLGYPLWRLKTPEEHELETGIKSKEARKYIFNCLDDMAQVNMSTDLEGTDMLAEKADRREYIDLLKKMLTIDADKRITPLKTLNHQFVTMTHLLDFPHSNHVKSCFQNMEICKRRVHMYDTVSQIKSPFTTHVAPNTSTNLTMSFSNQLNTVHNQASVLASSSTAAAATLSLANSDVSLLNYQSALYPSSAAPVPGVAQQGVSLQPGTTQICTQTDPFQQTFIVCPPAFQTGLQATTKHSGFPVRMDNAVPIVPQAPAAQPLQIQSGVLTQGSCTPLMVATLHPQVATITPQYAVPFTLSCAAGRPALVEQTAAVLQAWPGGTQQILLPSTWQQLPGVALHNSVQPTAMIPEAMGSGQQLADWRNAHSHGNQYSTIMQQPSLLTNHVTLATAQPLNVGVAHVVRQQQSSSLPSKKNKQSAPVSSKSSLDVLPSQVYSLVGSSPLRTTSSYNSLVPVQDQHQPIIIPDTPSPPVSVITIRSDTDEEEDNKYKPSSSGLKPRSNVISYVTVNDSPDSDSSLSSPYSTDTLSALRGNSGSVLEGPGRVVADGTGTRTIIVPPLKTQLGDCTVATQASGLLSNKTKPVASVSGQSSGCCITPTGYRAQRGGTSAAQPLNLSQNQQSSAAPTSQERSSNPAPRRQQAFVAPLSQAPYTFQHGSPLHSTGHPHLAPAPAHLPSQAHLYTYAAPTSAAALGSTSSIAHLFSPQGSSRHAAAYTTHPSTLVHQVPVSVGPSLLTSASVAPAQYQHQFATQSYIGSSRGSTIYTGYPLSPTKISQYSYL

[15] = target: Homeodomain-interacting protein kinase 2 (Homo sapiens) (UniProt Q9H2X6); assay: Competitive binding affinity to partial length wild type human HIPK2 expressed in mammalian expression system at 10 uM by kinomescan method relative to control; how it was run: as §3
Sequence of Homeodomain-interacting protein kinase 2 (Homo sapiens) (Q9H2X6 whole entry, looked up): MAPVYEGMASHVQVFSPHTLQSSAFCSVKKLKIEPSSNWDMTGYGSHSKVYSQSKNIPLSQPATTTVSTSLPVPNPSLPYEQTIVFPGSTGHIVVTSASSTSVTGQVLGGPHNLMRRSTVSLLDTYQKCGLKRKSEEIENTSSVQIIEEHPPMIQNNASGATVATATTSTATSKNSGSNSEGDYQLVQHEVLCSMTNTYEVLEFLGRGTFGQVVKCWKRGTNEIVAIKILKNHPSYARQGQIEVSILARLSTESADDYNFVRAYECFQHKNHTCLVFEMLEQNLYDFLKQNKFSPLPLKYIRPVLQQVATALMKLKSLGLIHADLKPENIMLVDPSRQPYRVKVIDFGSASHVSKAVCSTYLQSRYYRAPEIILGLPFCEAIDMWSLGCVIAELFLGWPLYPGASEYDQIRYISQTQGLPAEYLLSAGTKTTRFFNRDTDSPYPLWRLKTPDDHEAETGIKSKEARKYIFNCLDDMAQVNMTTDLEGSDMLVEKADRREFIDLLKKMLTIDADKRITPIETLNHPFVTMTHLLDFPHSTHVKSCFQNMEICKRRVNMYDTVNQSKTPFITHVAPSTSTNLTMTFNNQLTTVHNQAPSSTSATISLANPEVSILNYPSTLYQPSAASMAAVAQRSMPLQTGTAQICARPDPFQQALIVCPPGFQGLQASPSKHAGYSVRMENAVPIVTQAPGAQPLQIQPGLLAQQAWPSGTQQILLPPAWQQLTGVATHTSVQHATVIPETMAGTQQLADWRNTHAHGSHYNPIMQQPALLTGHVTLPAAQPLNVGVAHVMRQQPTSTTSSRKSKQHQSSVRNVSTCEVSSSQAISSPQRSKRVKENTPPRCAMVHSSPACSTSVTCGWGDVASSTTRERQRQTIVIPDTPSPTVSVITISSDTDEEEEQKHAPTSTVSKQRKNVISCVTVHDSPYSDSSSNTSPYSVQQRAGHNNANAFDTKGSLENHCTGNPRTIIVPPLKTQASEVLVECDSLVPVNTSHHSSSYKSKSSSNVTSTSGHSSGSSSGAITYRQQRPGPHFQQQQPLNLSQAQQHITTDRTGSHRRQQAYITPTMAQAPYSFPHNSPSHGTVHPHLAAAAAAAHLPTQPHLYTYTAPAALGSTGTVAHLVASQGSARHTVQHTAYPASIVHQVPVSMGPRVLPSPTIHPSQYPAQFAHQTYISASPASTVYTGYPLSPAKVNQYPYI

[16] = target: Homeodomain-interacting protein kinase 3 (Homo sapiens) (UniProt Q9H422); assay: Competitive binding affinity to partial length wild type human HIPK3 expressed in mammalian expression system at 10 uM by kinomescan method relative to control; how it was run: as §3
Sequence of Homeodomain-interacting protein kinase 3 (Homo sapiens) (Q9H422 whole entry, looked up): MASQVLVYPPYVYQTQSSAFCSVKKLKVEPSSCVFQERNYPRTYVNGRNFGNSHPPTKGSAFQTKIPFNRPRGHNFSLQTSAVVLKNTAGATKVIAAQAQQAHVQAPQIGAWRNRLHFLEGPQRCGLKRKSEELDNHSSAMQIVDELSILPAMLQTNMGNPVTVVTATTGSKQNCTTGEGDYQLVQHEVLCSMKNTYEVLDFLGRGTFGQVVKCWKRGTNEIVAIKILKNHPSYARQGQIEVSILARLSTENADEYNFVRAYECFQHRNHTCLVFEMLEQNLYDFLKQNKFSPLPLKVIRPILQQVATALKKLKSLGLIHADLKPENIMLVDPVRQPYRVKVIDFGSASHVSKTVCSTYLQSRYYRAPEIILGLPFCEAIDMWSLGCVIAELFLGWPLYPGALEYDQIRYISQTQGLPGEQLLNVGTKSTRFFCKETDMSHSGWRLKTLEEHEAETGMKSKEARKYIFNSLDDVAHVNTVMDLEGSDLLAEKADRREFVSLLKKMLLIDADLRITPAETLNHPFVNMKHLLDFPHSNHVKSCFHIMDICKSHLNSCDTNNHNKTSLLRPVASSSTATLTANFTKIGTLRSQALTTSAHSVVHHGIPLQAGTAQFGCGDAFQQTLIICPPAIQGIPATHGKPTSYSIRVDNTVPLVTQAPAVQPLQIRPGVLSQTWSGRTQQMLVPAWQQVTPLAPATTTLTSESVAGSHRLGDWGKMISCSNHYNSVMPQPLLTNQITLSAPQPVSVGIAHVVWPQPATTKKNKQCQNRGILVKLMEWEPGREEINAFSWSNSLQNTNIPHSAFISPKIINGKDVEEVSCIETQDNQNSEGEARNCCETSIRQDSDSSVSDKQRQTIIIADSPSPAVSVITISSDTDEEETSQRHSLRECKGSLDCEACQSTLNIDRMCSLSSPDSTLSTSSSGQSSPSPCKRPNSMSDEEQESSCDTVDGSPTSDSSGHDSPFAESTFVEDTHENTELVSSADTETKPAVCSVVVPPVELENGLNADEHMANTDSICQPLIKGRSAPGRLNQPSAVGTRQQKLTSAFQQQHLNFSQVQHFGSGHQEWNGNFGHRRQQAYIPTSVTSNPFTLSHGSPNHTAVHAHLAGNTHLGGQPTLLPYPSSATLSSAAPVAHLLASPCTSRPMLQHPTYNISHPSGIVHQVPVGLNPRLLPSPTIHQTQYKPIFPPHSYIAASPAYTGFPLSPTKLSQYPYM

[17] = target: Phosphatidylinositol 4-phosphate 5-kinase type-1 gamma (Homo sapiens) (UniProt O60331); assay: Competitive binding affinity to partial length wild type human PIP5K1C expressed in mammalian expression system at 10 uM by kinomescan method relative to control; how it was run: as §3
[18] = target: Serine/threonine-protein kinase TAO1 (Homo sapiens) (UniProt Q7L7X3); assay: Competitive binding affinity to partial length wild type human TAOK1 expressed in mammalian expression system at 10 uM by kinomescan method relative to control; how it was run: as §3
[19] = target: Serine/threonine-protein kinase TAO3 (Homo sapiens) (UniProt Q9H2K8); assay: Competitive binding affinity to partial length wild type human TAOK3 expressed in mammalian expression system at 10 uM by kinomescan method relative to control; how it was run: as §3
Sequence of Serine/threonine-protein kinase TAO3 (Homo sapiens) (Q9H2K8 whole entry): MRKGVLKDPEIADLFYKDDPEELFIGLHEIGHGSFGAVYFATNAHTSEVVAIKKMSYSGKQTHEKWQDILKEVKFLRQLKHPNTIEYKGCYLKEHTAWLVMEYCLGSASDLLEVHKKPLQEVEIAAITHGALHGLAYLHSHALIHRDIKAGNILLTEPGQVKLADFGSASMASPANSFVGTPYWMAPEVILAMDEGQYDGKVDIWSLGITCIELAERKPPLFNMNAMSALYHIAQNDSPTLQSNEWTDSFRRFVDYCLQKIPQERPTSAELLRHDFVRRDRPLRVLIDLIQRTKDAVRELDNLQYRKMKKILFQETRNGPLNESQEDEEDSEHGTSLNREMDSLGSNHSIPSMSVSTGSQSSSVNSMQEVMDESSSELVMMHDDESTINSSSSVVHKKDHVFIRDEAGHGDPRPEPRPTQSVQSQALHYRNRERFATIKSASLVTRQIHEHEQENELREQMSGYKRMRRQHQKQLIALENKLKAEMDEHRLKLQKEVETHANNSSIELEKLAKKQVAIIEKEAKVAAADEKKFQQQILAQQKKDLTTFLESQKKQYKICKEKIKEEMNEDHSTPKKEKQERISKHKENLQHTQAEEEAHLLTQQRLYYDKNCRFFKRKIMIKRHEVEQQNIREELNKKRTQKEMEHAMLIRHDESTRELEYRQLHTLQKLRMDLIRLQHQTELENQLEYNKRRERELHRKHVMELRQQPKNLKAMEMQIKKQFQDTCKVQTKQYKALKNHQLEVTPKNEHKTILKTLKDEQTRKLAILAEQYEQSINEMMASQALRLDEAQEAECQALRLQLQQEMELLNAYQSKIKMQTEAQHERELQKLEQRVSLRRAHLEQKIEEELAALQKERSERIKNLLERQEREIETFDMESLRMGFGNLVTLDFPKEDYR

[20] = target: Serine/threonine-protein kinase VRK2 (Homo sapiens) (UniProt Q86Y07); assay: Competitive binding affinity to partial length wild type human VRK2 expressed in mammalian expression system at 10 uM by kinomescan method relative to control; how it was run: as §3
[21] = Antiproliferative activity against human MOLP8 cells after 72 hrs by CellTiter-Glo assay; format: functional, cell-based; conditions: MOLP-8, 72 h
[22] = Antiproliferative activity against human KMS28BM cells after 72 hrs by CellTiter-Glo assay; format: functional, cell-based; conditions: KMS-28BM
[23] = Antiproliferative activity against human KMS11 cells after 72 hrs by CellTiter-Glo assay; format: functional, cell-based; conditions: KMS-11, 72 h
[24] = Antiproliferative activity against human KARPAS620 cells after 72 hrs by CellTiter-Glo assay; format: functional, cell-based; conditions: Karpas-620, 72 h
[25] = Antiproliferative activity against human KMS-12-BM cells after 72 hrs by CellTiter-Glo assay; format: functional, cell-based
[26] = Antiproliferative activity against human SKMM-2 cells after 72 hrs by CellTiter-Glo assay; format: functional, cell-based; conditions: SK-MM-2, 72 h
[27] = Antiproliferative activity against human MOLP2 cells after 72 hrs by CellTiter-Glo assay; format: functional, cell-based; conditions: MOLP-2, 72 h
[28] = Antiproliferative activity against human MM1S cells after 72 hrs by CellTiter-Glo assay; format: functional, cell-based; conditions: MM1.S
[29] = Antiproliferative activity against human JJN-3 cells after 72 hrs by CellTiter-Glo assay; format: functional, cell-based; conditions: JJN-3, 72 h
[30] = Antiproliferative activity against human KMS26 cells after 72 hrs by CellTiter-Glo assay; format: functional, cell-based; conditions: KMS-26, 72 h
[31] = Antiproliferative activity against human U266B1 cells harboring BRAF mutant after 72 hrs by CellTiter-Glo assay; format: functional, cell-based; conditions: U-266, 72 h
[32] = Inhibition of Pim signaling in human KMS-12-BM cells assessed as upregulation of Pim2 expression at […] after 4 to 72 hrs by Western blot method; format: cell-based
[33] = Inhibition of Pim signaling in human KMS-12-BM cells assessed as upregulation of Pim3 expression at […] after 4 to 72 hrs by Western blot method; format: cell-based
KMS-12-BM [34] = assay: Induction of apoptosis in human KMS-12-BM cells assessed as increase in cleaved caspase 3 levels at […] after 4 to 72 hrs by Western blot method; format: functional, cell-based
KMS-12-BM [35] = assay: Induction of apoptosis in human KMS-12-BM cells assessed as increase in cleaved caspase 6 levels at […] after 4 to 72 hrs by Western blot method; format: functional, cell-based
KMS-12-BM [36] = assay: Induction of apoptosis in human KMS-12-BM cells assessed as increase in cleaved caspase 7 levels at […] after 4 to 72 hrs by Western blot method; format: functional, cell-based
MDR1 = assay: Permeability in rat LLC-PK1 cells expressing MDR1

C[C@@H]1C[C@H](N)CN(c2ccncc2Nc2ncc3ccc(-c4c(F)cccc4F)nn23)C1
microsomal CLint at 1 µM [1]: > 399 µL/min/mg | microsomal CLint at 1 µM [2]: 69 µL/min/mg | CL [3]: 1.4 L/h/kg | Vd [4]: 7.3 L/kg | AUC [5]: 3.5 µM·h | IC50 [6]: 1 µM | CL [7]: 40% | solubility [8]: 0.2 mg/mL (≈ 459 µM) | solubility [9]: 0.18 mg/mL (≈ 413 µM) | Activity [10]: 4.2% | Activity (Homo sapiens): 3.4% | Activity [11]: 6.1% | Activity [12]: 1.4% | Activity [13]: 2.3% | Activity [14]: 7% | Activity [15]: 1.8% | Activity [16]: 1.2% | Activity [17]: 7% | Activity [18]: 0.6% | Activity [19]: 0.4% | Activity [20]: 9.2% | IC50 [21]: 0.058 µM | IC50 [22]: 0.086 µM | IC50 [23]: 0.1 µM | IC50 [24]: 0.162 µM | IC50 [25]: 0.216 µM | IC50 [26]: 0.228 µM | IC50 [27]: 0.332 µM | IC50 [28]: 0.361 µM | IC50 [29]: 0.375 µM | IC50 [30]: 0.393 µM | IC50 [31]: 10 µM | Activity [32]: Active | Activity [33]: Active | Activity (KMS-12-BM [34]): Active | Activity (KMS-12-BM [35]): Active | Activity (KMS-12-BM [36]): Active | Papp (MDR1): 45 nm/s
